Test results taken from ChEMBL document CHEMBL3865803, “Bicyclic octahydrocyclohepta[b]pyrrol-4(1H)one derivatives as novel selective anti-hepatitis C virus agents” (Eur J Med Chem, 2016).

Experiments:
[1] = system: Hepatitis C virus; experiment: Antiviral activity against HCV genotype 2a infected in human Huh7.5-FGR-JC1-Rluc2A replicon cells assessed as inhibition of viral RNA replication at 50 uM measured after 48 hrs by luciferase reporter gene assay relative to control; type: functional, Hepacivirus hominis; details: Huh-7, 48 h
Procedure, shortened: (§1)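 Replicon cells (gt1b firefly luciferase; gt2a Renilla luciferase) in DMEM/10% FBS with G418, ~1 × 10^4 cells/well, dosed 12 h after seeding with 50 µM compound or DMSO (1% final) for 48 h at 37 °C. Cells were PBS-washed and luciferase read; % inhibition was taken versus DMSO-treated cells, mean±SD, n=3.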

[2] = system: Hepatitis C virus; experiment: Antiviral activity against HCV genotype 1b infected in human Huh7/Rep-Feo1b replicon cells assessed as inhibition of viral RNA replication at 50 uM measured after 48 hrs by luciferase reporter gene assay relative to control; type: functional, Hepacivirus hominis; details: Huh-7, 48 h; procedure, shortened: as §1
[3] = Cytotoxicity against human Huh7.5 cells measured after 48 hrs by MTS assay; type: toxicity, cell-based, Huh-7; details: for CC50 at 48 h: Huh7.5 cells; for Activity: huh-7, 48 h
Procedure, shortened: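 Parental Huh7.5 cells were treated 12 h after seeding with 8-10 dilutions of compound or DMSO (1% final) for 48 h at 37 °C. Viability was read by MTS bioreduction to formazan. CC50 is the concentration halving the MTS signal, mean ± SD of three independent experiments.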

[4] = system: Hepatitis C virus; experiment: Antiviral activity against HCV genotype 1b infected in human Huh7/Rep-Feo1b replicon cells assessed as inhibition of viral RNA replication measured after 48 hrs by luciferase reporter gene assay; type: functional, cell-based, Hepacivirus hominis; details: Huh-7, 48 h
Procedure, shortened: (§2)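 EC50 from concentration-response in replicon cells (gt1b firefly, gt2a Renilla luciferase reporter) maintained with G418. Compound added 12 h post-seeding (~1 × 10^4 cells/well), 48 h exposure, DMSO 1% final. Luciferase was compared with DMSO controls; the value is the mean ± SD of three independent 8-12 point quarter-log dilution series, calculated with CalcuSyn.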

[5] = Selectivity index, ratio of CC50 for human Huh7.5 cells to EC50 for HCV genotype 2a infected in human Huh7.5-FGR-JC1-Rluc2A replicon cells; design: species or system Huh-7
[6] = Selectivity index, ratio of CC50 for human Huh7.5 cells to EC50 for HCV genotype 1b infected in human Huh7/Rep-Feo1b replicon cells; design: species or system Huh-7
[7] = system: Hepatitis C virus; experiment: Antiviral activity against HCV genotype 2a infected in human Huh7.5-FGR-JC1-Rluc2A replicon cells assessed as inhibition of viral RNA replication incubated for 48 hrs by luciferase reporter gene assay; type: functional, cell-based, Hepacivirus hominis; details: Huh-7, 48 h; procedure, shortened: as §2

| SMILES | inhibition at 50 µM [1] [%] | inhibition at 50 µM [2] [%] | CC50 at 48 h [3] [µM] | Activity [3] [%] | EC50 [4] [µM] | Ratio CC50/EC50 [5] | Ratio CC50/EC50 [6] | EC50 [7] [µM] |
| --- | --- | --- | --- | --- | --- | --- | --- | --- |
| CCOC(=O)[C@H](C)N1CC[C@H]2C(=O)CCCC[C@@H]21 | 83 |  |  |  |  |  |  |  |
| CCOC(=O)[C@@H](C)N1CC[C@H]2C(=O)CCCC[C@@H]21 | 38 | 24 | > 100 | 88 |  |  |  |  |
| OC1CCCC[C@H]2[C@H]1[C@@H](c1cccc(F)c1)CN2Cc1ccccc1 (mixture of isomers) | 99 | 99 | 36.9 | 28 | 2 | 30.8 | 18.4 | 1.2 |
| Cc1ccc(S(=O)(=O)N2[C@H](C(=O)O)C[C@@H]3/C(=N/Nc4ccccc4)CCCC[C@@H]32)cc1 (racemic) | 81 | 25 | > 200 |  |  | >7.6 |  | 26.3 |
| O=C1CCCC[C@@H]2[C@@H]1[C@H](c1cccc(F)c1)CN2Cc1ccccc1 (racemic) | 97 | 83 | > 50 | 63 | 11.7 | >31.8 | >4.2 | 1.6 |
| Cc1ccc(S(=O)(=O)N2[C@H](C(=O)N3CCOCC3)C[C@@H]3C(=O)CCCC[C@@H]32)cc1 (racemic) | 12 | 19 | > 200 |  |  |  |  |  |
| Cc1ccc(S(=O)(=O)N2[C@H](C(=O)NCCc3ccccc3)C[C@@H]3C(=O)CCCC[C@@H]32)cc1 (racemic) | 48 | 66 | 153 |  | 28.1 |  | 5.4 |  |
| Cc1ccc(S(=O)(=O)N2[C@H]3CCCCC(=O)[C@@]3(C)C[C@H]2C(=O)O)cc1 (racemic) | 33 | 41 | > 200 |  |  |  |  |  |
| O=C1CCCC[C@@H]2[C@@H](N1)[C@H](c1cccc(F)c1)CN2Cc1ccccc1 (racemic) | 80 | 49 |  |  |  |  |  |  |
| C[C@]12C[C@@H](Cc3ccccc3)N(Cc3ccccc3)[C@H]1CCCC(=O)N2 (racemic) | 95 | 87 | > 50 | 60 | 18.2 | >4.3 | >2.7 | 11.5 |
| CCOC(=O)[C@@H]1C[C@@H]2[C@@H](CCC[C@@H]2O)N1S(=O)(=O)c1ccc(C)cc1 (racemic) | 45 | 38 | > 150 | 93 |  |  |  |  |
| CCOC(=O)[C@@H]1C[C@@H]2NC(=O)CCCC[C@@H]2N1S(=O)(=O)c1ccc(C)cc1 (racemic) | 71 | 66 | 143 | 92 | 11.6 | 17.4 | 12.4 | 8.2 |
| Cc1ccc(S(=O)(=O)N2[C@H](C(N)=O)C[C@@H]3C(=O)CCCC[C@@H]32)cc1 (racemic) | 38 |  | > 200 |  |  |  |  |  |
| CCOC(=O)[C@@H]1C[C@@H]2[C@@H](O)CCCC[C@@H]2N1S(=O)(=O)c1ccc(C)cc1 (racemic) | 77 | 22 | > 200 |  |  | 7.3 |  | 27.6 |
| O=C(O)[C@@H]1C[C@H]2[C@@H](O)CCC[C@H]2N1 (racemic) | 12 |  |  |  |  |  |  |  |
| O=C1CCCC[C@H]2[C@H](N1)[C@@H](c1ccccc1)CN2Cc1ccccc1 (racemic) | 59 | 80 | > 200 | 98 | 24.1 | >16.1 | >8.3 | 12.4 |
| COc1cccc([C@@H]2CN(Cc3ccccc3)[C@@H]3CCCCC(=O)N[C@H]32)c1 (racemic) | 54 | 59 |  |  |  |  |  |  |
| Cc1ccc(S(=O)(=O)N2[C@H](C(=O)O)C[C@@H]3C(=O)CCCC[C@@H]32)cc1 (racemic) | 42 | 14 | > 200 |  |  |  |  |  |
| Cl.Cl.Fc1cccc([C@@H]2CN(Cc3ccccc3)[C@@H]3CCCCCN[C@H]32)c1 (racemic) | 61 | 98 | < 50 | 11 |  |  |  |  |
| O=C1CCCC[C@@H]2[C@H]1[C@@H](c1ccccc1)CN2Cc1ccccc1 (racemic) | 4 | 38 |  |  |  |  |  |  |
| O=C1CCCC[C@@H]2[C@H](C[C@H](Cc3ccccc3)N2Cc2ccccc2)N1 (racemic) | 99 | 82 | > 50 | 61 | 7.5 | >8.8 | >6.6 | 5.6 |
| CC(C)(C)OC(=O)N1CC[C@H]2[C@H](C(=O)C1)[C@@H](c1ccccc1)CN2Cc1ccccc1 (racemic) | 99 | 94 | > 50 | 61 | 9 | >11.2 | >5.5 | 4.47 |
| O=C1CCCC[C@@H]2[C@H]1[C@@H](c1ccccc1)CN2S(=O)(=O)c1ccccc1 (racemic) | 88 | 78 | > 200 | 84 | 16.5 | 17.6 | 12.1 | 11.4 |
| CCOC(=O)[C@@H]1C[C@@H]2C(=O)CCCC[C@@H]2N1S(=O)(=O)c1ccnn1C (racemic) | 17 |  | > 200 |  |  |  |  |  |
| CCOC(=O)[C@@H]1C[C@@H]2/C(=N/OCc3ccccc3)CCCC[C@@H]2N1S(=O)(=O)c1ccc(C)cc1 (racemic) | 30 |  | > 200 |  |  |  |  |  |
| CC(C)(C)OC(=O)N1CC[C@@H]2NC[C@H](c3ccccc3)[C@H]2C(=O)C1.Cl (racemic) | 47 | 48 | > 150 | 97 |  |  |  |  |
| CCNC(=O)[C@@H]1C[C@@H]2C(=O)CCCC[C@@H]2N1S(=O)(=O)c1ccc(C)cc1 (racemic) | 39 | 15 | > 200 |  |  |  |  |  |
| CCOC(=O)[C@@H]1C[C@@H]2C(=O)CCCC[C@@H]2N1S(=O)(=O)c1ccc(Cl)cc1 (racemic) | 60 | 32 | > 200 |  |  | 8.4 |  | 23.8 |
